Only a selection was taken, and hits are over-represented in it overall.
NALP1 yeast inh: NALP1 inflammasome inhibitors in reconstituted yeast, colorimetric, S. cerevisiae, triplicate retest; S. cerevisiae NALP1/ASC/caspase-1 growth, X-gal OD620, 72 h; inhibition, % at 10 µM; 280,000 compounds, 0.61% hits; in the data active means inhibition mostly above about 24%, no sharp cut-off; inactive means mostly below about 32%
Calb FLC: C. albicans growth inhibition with fluconazole, primary screen, CaCi-2 strain, Alamar Blue fluorescence; 300,000 compounds, 0.57% hits; C. albicans CaCi-2 + fluconazole, 48 h; AID 1979, 2009; growth inhibition, % (concentration not given with the values);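 active means growth inhibition above about 58% in most replicates, limit read from the data, passing the limit was not always enough; inconclusive means exactly half the replicates above a set limit; inactive means most replicates below a set limit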;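 further: all wells also contain fluconazole at 8 µg/ml as a sub-toxic cotreatment; 0% = median of DMSO wells and 100% = median of geldanamycin control wells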
PolyA inh: polyadenylation inhibitors in yeast reporter cells, primary screen, luminescence, S. cerevisiae; S. cerevisiae SKY197-pL101 polyadenylation reporter, beta-gal luminescence; efflux-impaired pdr1/pdr3 knockout yeast; score 100 = 6 SD above DMSO; activity score, % at 12 µM; 300,000 compounds, 0.02% hits;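 active means lowest replicate activity score at least 50, where 100 means six control SD above control mean; inconclusive means lowest score under 50 but half or more replicates reach 50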;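 further: yeast exposed to compound for 9 h at 30 °C; higher score means more reporter readthrough which indicates perturbed polyadenylation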
T cruzi repl: inhibitors of intracellular T. cruzi growth, primary screen, luminescence, NIH3T3 host cells; 300,000 compounds, 1.4% hits; inhibition, % (no concentration beside the values); AID 1885, 2009; T. cruzi beta-gal in NIH3T3, 90 h;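 active means mean inhibition across valid replicates above about 55%, limit read from the data; inconclusive means mean below that limit but half or more replicates reach it; inactive means mean below it, under half of replicates reach it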;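 further: signal also drops with host cell toxicity which is not excluded here; 0% = plate median of DMSO wells and 100% = zero luminescence signal; higher percent means less beta-gal luminescence so fewer parasites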
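Test system: β-gal T. cruzi (Tulahuen C4) inside NIH/3T3 cells / Quantity: 5,000 cells/well / Measured by: luminescence from GalScreen with 0.05% NP40, read after 60 min / Medium: DMEM plus 2% FBS / Measure: parasite load inhibition, % / Reagent: Tulahuen C4 trypomastigotes, 5000/well / Schedule: co-culture of at least 90 h after 3 h attachment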
NALP3 yeast inh: NALP3 inflammasome inhibitors in reconstituted yeast, primary screen, luminescence, uHTS; AID 2825, 2010; 330,000 compounds, 0.39% hits; inhibition, % at 10 µM; Yeast reconstituted NLRP3/ASC/caspase-1, beta-gal luminescence, 24 h;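 active means inhibition of 50% or more; inactive means inhibition below 50%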;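 further: plate controls were induced DMSO wells for no effect and uninduced yeast grown without galactose for full effect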
Lmaj promast: Leishmania major promastigote growth inhibition, primary screen | 200,000 compounds, 9% hits | Leishmania major promastigotes, resazurin fluorescence viability | inhibition, % at 10 µM | AID 1063, 2008; in the data active means inhibition above about 50%;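 further: promastigotes grown with compound for 44 hours at 28 °C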
Numbers without * were called inactive; ? = inconclusive; . = no result given.

SMILES	NALP1 yeast inh	Calb FLC	PolyA inh	T cruzi repl	NALP3 yeast inh	Lmaj promast
O=C(CN1C(=O)NC2(CCOc3ccccc32)C1=O)N1CCCCC1 (configuration not stated)	.	.	.	.	13.8	.
O=C(O)C1C2C=CC(C2)C1C(=O)NCc1ccc(Cl)c(Cl)c1 (configuration not stated)	46.6*	27.0	-1.9	9.9	4.1	52.9*
CCOC(=O)c1csc(Nc2nc3ccc(F)cc3s2)n1	7.0	2.8	-3.1	?	4.6	95.5*
NC(=O)C1CCCN1 (configuration not stated)	-0.6	21.9	22.3	0.8	8.0	-2.7
CCOC(=O)c1nn(C)c(C)c1Cl	17.6	7.5	11.4	-3.5	20.7	-4.7
NS(=O)(=O)c1ccc(CNc2ncnc3sccc23)cc1	12.9	3.7	14.9	1.8	11.4	.
O=C(NCc1cccnc1)C(=O)NCC(c1ccco1)N1CCN(c2ccccc2)CC1 (configuration not stated)	12.3	?	7.7	-20.6	-0.5	52.4*
Cc1cccc(NC(=S)N2CCn3cccc3C2c2cccnc2)c1 (configuration not stated)	6.5	5.5	-0.5	11.5	8.6	88.7*
CCn1c2ccccc2c2cc(CNCc3ccc(OC)cc3OC)ccc21	23.2*	?	-14.4	47.7	35.8	80.8*
COc1ccc(-c2cc(C(=O)N3CCN(c4cccc(C)c4C)CC3)c3ccccc3n2)cc1OC	.	-3.4	-9.7	62.3*	4.9	.
CCOC(=O)c1c(-c2ccc(C)cc2)csc1NC1=NS(=O)(=O)c2ccccc21	24.8	17.9	11.0	-5.5	-2.3	8.0
O=C(NNc1c2ccccc2nc2ccccc12)c1ccccc1O	17.1	-14.4	-1.5	30.2	23.1	21.0
CCCCc1cc(=O)oc2cc(C)cc(O)c12	-0.1	49.6	-7.1	2.5	-5.4	81.6*
CCC(C)Oc1cc(-c2ccnc(Nc3cccc(Cl)c3)n2)ccn1 (configuration not stated)	.	-11.1	-7.2	56.7*	0.1	.
O=C(NNC(=S)NC(=O)c1ccccc1Cl)c1cccc([N+](=O)[O-])c1	15.0	-11.4	11.7	-3.1	36.0	.
Cc1ccc(NC(=O)c2cc3c(s2)CCCC3)cc1S(=O)(=O)Nc1ccccc1Cl	29.3	5.3	-1.9	18.7	1.5	18.7
O=C(COC(=O)c1cc(Br)ccc1O)Nc1cccnc1Cl	.	0.1	-5.2	-6.5	5.3	.
CCc1ccc(OCC(=O)N/N=C/c2cc([N+](=O)[O-])ccc2N2CCOCC2)cc1	33.0	14.8	-5.9	0.3	16.4	78.2*
CCNC(=O)NC(=O)C(C)OC(=O)CCCSc1nc2ccccc2s1 (configuration not stated)	20.0	-5.6	-0.7	-6.8	7.4	63.7*
Cc1cc(OCC(O)CN2CCN(c3ccccn3)CC2)cc(C)c1Cl (configuration not stated)	2.2	-5.5	-10.3	13.8	46.5	.
CCOC(=O)c1c(C)[nH]c2cc(Br)c(OC)cc12	12.6	-2.8	-39.6	.	22.0	33.2
Fc1ccc(C(c2nnnn2C2CCCC2)N(Cc2ccco2)CC2CCCO2)cc1 (configuration not stated)	9.6	-7.4	-0.2	24.3	8.2	78.2*
NC(=O)c1ccsc1NC(=O)c1ccc(S(=O)(=O)N2CCCc3ccccc32)cc1	26.8	1.3	1.7	29.4	18.4	99.5*
COc1ccc(OC)c(/C=C/C(=O)Nc2ccc(OC)nc2)c1	31.5	112.8*	-9.3	-1.4	36.0	1.6
CC(NC(=O)C12CC3CC(CC(C3)C1)C2)C(=O)N/N=C/C1=C(N2CCOCC2)C(=C\c2ccccc2)/CC1 (configuration not stated)	39.2	0.9	9.9	42.4	26.0	100.3*
SMILES	NALP1 yeast inh	Calb FLC	PolyA inh	T cruzi repl	NALP3 yeast inh	Lmaj promast
CCOc1ccccc1C(=O)NCC(=O)NC(C)c1ccc(-n2ccnc2)cc1 (configuration not stated)	.	6.5	7.1	-2.3	13.9	.
CC(C)(C)NC(=O)c1oc2ccccc2c1COc1ccccc1	30.2	2.2	-16.5	-4.0	21.0	19.2
O=C(CSc1nccn1Cc1ccccc1)NCc1ccccc1	8.5	4.5	10.3	-14.9	14.9	-4.0
CC(OC(=O)c1cc(-c2cccnc2)nc2ccccc12)C(=O)Nc1ccc2ccccc2c1 (configuration not stated)	35.1	0.0	-23.2	2.6	18.3	74.9*
C[N+]12CCCCC1C(COC(=O)c1ccc3c(c1)OCO3)CCC2 (configuration not stated)	8.9	28.4	-4.8	-5.2	20.7	-3.2
O=C(Nc1nc(-c2ccccn2)cs1)c1ccc(Br)s1	12.7	92.6*	0.1	0.8	14.9	100.4*
Cc1ccc(OCc2nnc(SCC(=O)Nc3ccc4c(c3)OCCO4)n2Cc2ccco2)cc1	-3.9	-5.0	-12.0	-20.9	-13.5	96.0*
Cc1oc2c(c1C(=O)Nc1ccc(C(=O)O)cc1)CCCC2	26.3	-7.8	2.3	-3.4	9.4	-7.4
Clc1ccc(C(c2nnnn2C2CCCC2)N2CCN(c3nc4ccccc4s3)CC2)cc1 (configuration not stated)	.	-0.7	-18.9	45.1	-18.7	96.8*
O=C(Nc1ccccc1)c1ccc(N2CCN(c3ccccc3)CC2)c(S(=O)(=O)N2CCOCC2)c1	6.6	-7.6	-16.0	56.3*	1.7	88.9*
COc1ccc(S(=O)(=O)Nc2ccccc2-c2nnn(CC(=O)Nc3ccccc3OC)n2)cc1	-32.4	6.3	-9.9	26.8	21.6	98.4*
Cc1cccc(C(=O)NC(NC(=S)Nc2ccc(S(N)(=O)=O)cc2)C(Cl)(Cl)Cl)c1 (configuration not stated)	16.4	0.6	-7.9	-3.7	7.5	54.4*
COc1ccc(CC(=O)Nc2nccs2)cc1OC	17.9	-3.2	-4.4	-4.3	3.3	-8.7
O=C(N/N=C\c1ccc(CNS(=O)(=O)c2ccccc2)o1)C(=O)Nc1ccc(F)cc1	19.7	0.7	-8.3	-5.2	-1.2	-4.0
CCCn1c2c(c(O)c(C(=O)Nc3ccc(OC)cc3)c1=O)CCCC2	16.2	13.7	-14.1	61.2*	2.0	19.5
c1ccc2c(C3CCO3)cccc2c1 (configuration not stated)	.	.	.	.	22.0	.
CCCNC(=O)c1ccc(N2CCC3(CC2)CC(c2ccccc2)=NO3)c([N+](=O)[O-])c1	-3.5	8.5	-0.5	-11.2	11.3	.
O=C(NCCCN1CCCC1)C1CCN(C(=O)c2cc3sccc3n2Cc2ccc(F)cc2)CC1	13.6	-2.2	-11.2	55.1*	2.7	93.4*

From PubChem BioAssay
